We go through five compounds from ChEMBL document CHEMBL1821698, “Synthesis and biological activities of (R)- and (S)-N-(4-Methoxyphenyl)-N,2,6-trimethyl-6,7-dihydro-5H-cyclopenta[d]pyrimidin-4-aminium chloride as potent cytotoxic antitubulin agents” (J Med Chem, 2011).

The structures appear in SMILES notation. The source made the active and inactive calls. The calls are words filed in the database; no cut-off is given here.

A word on the IC50: it is the point on the concentration scale where inhibition reaches its midpoint. By EC50 is commonly meant the concentration giving half of the maximal effect. Low values mean an effect from little substance, high ones a need for much substance. As usually defined, the inhibition is the change of the read-out against control, counted positive when it falls. A high value points to strong suppression.

The test system of assay [1] is MDA-MB-435. Kind of assay: Cell cycle arrest in human MDA-MB-435 cells assessed as accumulation of cells at G2/M phase at 3 times IC50 after 18 hrs by flow cytometry. Format: functional. (In general: Flow cytometry measures light scatter and fluorescence of single cells or particles in a stream.)
Assay [2] has as its system MDA-MB-435. Kind of assay: Antiproliferative activity against human MDA-MB-435 cells by SRB assay. It is filed as functional, cell-based. The gist of the method:
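SRB assay on drug-sensitive MDA-MB-435 cells; IC50 is the concentration giving 50% inhibition of proliferation, n = 3.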
(In SRB staining, fixed cells bind dye roughly in proportion to their protein.)

The nature of assay [3]: Inhibition of microtubule polymerization in A-10 cells. Particulars: A10.
The test system of assay [4] is SK-OV-3. Description: Antiproliferative activity against MDR-1-6/6 overexpressing human SKOV3 cells. Format: functional, cell-based.
For assay [5], the system named is SK-OV-3. Kind of assay: Antiproliferative activity against human SKOV3 cells. It is filed as functional, cell-based.
In assay [6] the test system is tubulin (Bos taurus). Description: Displacement of [3H]colchicine from bovine brain tubulin using purified tubulin at 1 uM. On the technique in general: Displacement assays read how much labelled ligand stays bound in the presence of the test substance.
In assay [7] the test system is tubulin (Bos taurus). Description: Displacement of [3H]colchicine from bovine brain tubulin at 5 uM.
Assay [8] deals with HeLa. Description: Antiproliferative activity against human HeLa cells. Format: functional, cell-based.
The subject of assay [9] is MDA-MB-435. Description: Cell cycle arrest in human MDA-MB-435 cells assessed as accumulation of cells at subG1 phase at 3 times IC50 after 18 hrs by flow cytometry. It is filed as functional, cell-based.
Assay [10] concerns HeLa. Kind of assay: Antiproliferative activity against beta3-tubulin overexpressing human HeLa cells. It is filed as functional, cell-based.
For assay [11], the system named is HeLa. Description: Relative resistance ratio of IC50 for beta3-tubulin overexpressing human HeLa cells to IC50 for human HeLa cells. It is filed as functional.
Assay [12] can be described thus: Inhibition of bovine brain tubulin assembly.
Assay [13] in a line: Ratio of EC50 for microtubule depolymerization in A-10 cells to IC50 for human MDA-MB-435 cells.
Assay [14] deals with SK-OV-3. Description: Relative resistance ratio of IC50 for MDR-1-6/6 overexpressing human SKOV3 cells to IC50 for human SKOV3 cells. It is filed as functional.

For `COc1ccc(/C=C\c2cc(OC)c(OC)c(OC)c2)cc1O` [COMBRETASTATIN A4], the Activity in the assay on MDA-MB-435 [1] is on record as 88.4%. The concentration for half-maximal inhibition (IC50) in the assay on MDA-MB-435 [2] worked out at 3.4 nM; in the assay on SK-OV-3 [4], 22 nM; with SK-OV-3 [5], 6.05 nM. The compound also displayed an EC50 in assay [3] of 13 nM. Besides, the inhibition with tubulin (Bos taurus) [6] worked out at 85%; with tubulin (Bos taurus) [7], 98%.

Consider `COc1ccc(N(C)c2nc(C)nc3c2CC(C)C3)cc1.Cl` (racemic), for which the IC50 with HeLa [8] was determined as 37.3 nM; in the assay with MDA-MB-435 [2], 17 nM; with HeLa [10], 23.9 nM; in [12], 1500 nM; with SK-OV-3 [4] it was 60.9 nM; in the assay with SK-OV-3 [5], 34.5 nM. Further, the result in the assay on MDA-MB-435 [9] was Active. In addition, the Activity in the assay on MDA-MB-435 [1] came out at 65.9%. For the same compound, the EC50 in [3] came to 56 nM. Besides, the “Ratio IC50” value in the assay with HeLa [11] was 0.6; in the assay with SK-OV-3 [14] it was 1.8. Also, the Ratio in assay [13] was found to be 3. The inhibition in the assay with tubulin (Bos taurus) [6] amounted to 59%; in the assay on tubulin (Bos taurus) [7] it was 87%.

As to `COc1ccc(N(C)c2nc(C)nc3c2C[C@H](C)C3)cc1.Cl`, the concentration for half-maximal inhibition (IC50) in the assay with HeLa [8] came out at 19 nM; in the assay on MDA-MB-435 [2], 12 nM; in the assay on HeLa [10], 13.3 nM; in assay [12] it was 1300 nM; in the assay with SK-OV-3 [4], 62.6 nM; in the assay with SK-OV-3 [5], 16.4 nM. The outcome with MDA-MB-435 [9] was Active. In addition, the Activity with MDA-MB-435 [1] is 49.2%. For the same compound, the EC50 in assay [3] turned out to be 23 nM. Moreover, the figures for the “Ratio IC50” value with HeLa [11] and in the assay on SK-OV-3 [14] were 0.7 and 3.8, respectively. Moreover, the Ratio in assay [13] came to 2. Besides, the inhibition came to 70% in the assay with tubulin (Bos taurus) [6] and 93% with tubulin (Bos taurus) [7].

`COc1ccc(N(C)c2nc(C)nc3c2C[C@@H](C)C3)cc1.Cl`: the IC50 was found to be 92.9 nM in the assay on HeLa [8]; 51 nM in the assay on MDA-MB-435 [2]; 67.7 nM with HeLa [10]; 2100 nM in assay [12]; 120 nM with SK-OV-3 [4]; 85.9 nM in the assay with SK-OV-3 [5]. The Activity in the assay on MDA-MB-435 [1] stood at 91.4%. The same compound showed a concentration giving a half-maximal response (EC50) in assay [3] of 278 nM. Further, the “Ratio IC50” value in the assay with HeLa [11] is 0.7; with SK-OV-3 [14], 1.4. In addition, in assay [13], the Ratio was 5. The results for the inhibition with tubulin (Bos taurus) [6] and in the assay with tubulin (Bos taurus) [7] were 37% and 77%, respectively.

For the compound `CC(=O)O[C@H]1C(=O)[C@@]2(C)[C@H]([C@H](OC(=O)c3ccccc3)[C@]3(O)C[C@H](OC(=O)[C@H](O)[C@@H](NC(=O)c4ccccc4)c4ccccc4)C(C)=C1C3(C)C)[C@]1(OC(C)=O)CO[C@@H]1C[C@@H]2O` [PACLITAXEL], the IC50 in the assay with SK-OV-3 [4] was 4880 nM; with SK-OV-3 [5] it was 2.95 nM.
